Rows were chosen to be rich in hits. Some 2.8% of all compounds tested hit in one or more screens of this group.
HTRA1 inh: blocks human HTRA1 serine peptidase | AID 504803 | recombinant HTRA1, FP-rhodamine activity-based probe, fluorescence polarization | hit rate 0.5% among 340,000 | Q92743 | inhibition, % at 5.96 µM; in the data active = inhibition above about 36%;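 also: 0% = enzyme with DMSO and 100% = wells lacking enzyme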
PAFAH1B3 FP inh: blocks human PAF acetylhydrolase 1B catalytic subunit 3. Q15102. recombinant PAFAH1B3, FP-rhodamine probe, fluorescence polarization. inhibition, % at 3.39 µM. hit rate 0.28% among 340,000. AID 492972;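 active = inhibition above the screen-wide average of all tested compounds plus 3 SD, cut at about 25% in these data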;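 also: 0% = enzyme with DMSO only and 100% = wells lacking PAFAH1B3 protein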
Target sequence (Q15102 whole entry, looked up): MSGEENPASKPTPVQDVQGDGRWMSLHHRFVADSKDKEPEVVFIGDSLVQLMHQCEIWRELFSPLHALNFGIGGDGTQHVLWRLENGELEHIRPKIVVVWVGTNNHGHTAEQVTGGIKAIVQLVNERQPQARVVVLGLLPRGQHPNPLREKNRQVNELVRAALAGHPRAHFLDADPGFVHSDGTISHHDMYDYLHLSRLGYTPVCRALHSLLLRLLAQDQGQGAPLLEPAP
mABHD4 FP: inhibitors of mouse ABHD4. Q8VD66. purified mABHD4, FP-Rh probe fluorescence polarization. inhibition, % at 8.92 µM. hit rate 0.54% among 370,000. AID 720543;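 active = inhibition exceeding the mean over every tested compound plus 3 SD, cut at about 30% in these data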;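 also: 0% = plate median of compound wells and 100% = S159A mutant with DMSO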
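Doses – 8.92 µM, single dose · Material – wild-type mouse ABHD4 protein · Replication – single well per compound (singlicate) · Measure – percent inhibition of probe binding, normalized to plate controls · Schedule – 45 min compound pre-incubation plus 60 min probe step, 25 °C · Detection – fluorescence polarization with parallel and perpendicular emission, 525/598 nm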
PAFAH2 inh: inhibitors of human PAFAH2. Q99487. hit rate 0.99% among 340,000. inhibition, % at 3.39 µM. recombinant PAFAH2, FP-rhodamine activity probe, fluorescence polarization;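 active = inhibition above the mean over all tested compounds plus 3 SD, cut at about 30% in these data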;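 also: inhibitors block probe labeling of enzyme so polarization drops; 0% = enzyme with DMSO and 100% = wells lacking PAFAH2 protein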
PAFAH1B2 FP inh: blocks human PAF acetylhydrolase 1b catalytic subunit 2; P68402; recombinant PAFAH1B2, FP-rhodamine activity probe, fluorescence polarization; inhibition, % at 3.39 µM; hit rate 1.2% among 340,000; AID 492953;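 active = inhibition above the mean of all tested compounds plus 3 SD, cut at about 24% in these data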;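 also: 0% = enzyme with DMSO and 100% = wells lacking PAFAH1B2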
pPAFAH inh: pPAFAH (human) enzyme inhibition | Q13093 | recombinant pPAFAH, FP-rhodamine probe fluorescence polarization | inhibition, % at 3.39 µM | hit rate 1.5% among 330,000;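 active = inhibition above the mean inhibition across the screen plus 3 SD, cut at about 25% in these data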;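 also: inhibitors block binding of the rhodamine activity-based probe so polarization drops; 0% = enzyme with DMSO and 100% = wells lacking pPAFAH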
Target sequence (Q13093 whole entry, looked up): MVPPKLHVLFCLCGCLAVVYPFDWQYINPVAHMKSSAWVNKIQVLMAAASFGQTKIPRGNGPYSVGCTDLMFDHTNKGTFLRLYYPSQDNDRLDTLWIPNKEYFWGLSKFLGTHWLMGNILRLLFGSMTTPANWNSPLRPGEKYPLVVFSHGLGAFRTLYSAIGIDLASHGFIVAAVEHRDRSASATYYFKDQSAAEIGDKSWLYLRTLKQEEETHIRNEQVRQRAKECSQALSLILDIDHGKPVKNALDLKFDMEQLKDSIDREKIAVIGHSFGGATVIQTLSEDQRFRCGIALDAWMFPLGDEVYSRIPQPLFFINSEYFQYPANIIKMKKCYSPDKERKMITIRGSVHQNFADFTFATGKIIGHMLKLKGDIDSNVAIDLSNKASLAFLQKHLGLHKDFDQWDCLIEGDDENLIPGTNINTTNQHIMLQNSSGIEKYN
An asterisk follows results filed as active; · = not tested or not shown; + = active, no number.

SMILES | HTRA1 inh | PAFAH1B3 FP inh | mABHD4 FP | PAFAH2 inh | PAFAH1B2 FP inh | pPAFAH inh
COc1cccc([C@@H]2CC=C(C(=O)O)[C@H](c3ccc(F)cc3)N2S(=O)(=O)c2ccc(C)cc2)c1 | -15 | 17 | 9 | -3 | 26* | -4
Cc1ccc(CNC(=O)CCSCc2cccc(F)c2)cc1 | -5 | 8 | -6 | 0 | 25* | 17
O=C1N/C(=N\S(=O)(=O)Cc2ccccc2)S/C1=C/c1cc([N+](=O)[O-])ccc1O | 8 | 39* | 18 | 12 | 29* | 32*
O=C(Nc1ccc2c(c1)OCO2)OC1CC2CC1[C@H]1CCCCN1[C@H]2Cc1ccccc1 (some centres not stated) | · | · | -7 | · | · | ·
O=S(=O)(Nc1cccnc1)c1ccc(Br)c2ccccc12 | -11 | 9 | -8 | 3 | 26* | 11
O=C(CCCN1C(=O)/C(=C\c2cccs2)SC1=S)Nc1ccc(O)cc1C(=O)O | 1 | 5 | 3 | 13 | 44* | 25*
Cc1noc(C)c1CSCC(=O)Nc1ccccc1N1CCCCC1 | -10 | 2 | · | -4 | 30* | 7
COc1ccccc1CNC(=O)CSc1ccsc1[N+](=O)[O-] | 2 | -1 | 4 | 7 | -4 | 5
COC(=O)C1CN(Cc2ccc(F)cc2)CCS(=O)(=O)N1Cc1cn(Cc2ccc(C)cc2)nn1 (configuration not stated) | · | · | 7 | · | · | ·
Cc1ccc2c(c1C)-c1c(ccc(C)c1C)C(=O)C2=O | 5 | 70* | 8 | 31* | 15 | ·
O=C(C[n+]1cnn(CC(=O)c2ccc(Cl)cc2Cl)c1)c1ccc([N+](=O)[O-])cc1 | 20 | 7 | 14 | -6 | -2 | 25*
CCOC(=O)c1cc(-c2ccc(OC)cc2)nn1-c1ccc(C(=O)O)cc1 | -4 | -7 | 0 | 5 | 2 | 31*
CCOc1cc(Br)cc(/C=C2\SC(=Nc3ccccc3)NC2=O)c1O | -8 | 7 | -6 | 12 | 6 | 25*
O=C(Cn1ccccc1=O)NCc1ccc(F)cc1 | 0 | -8 | 0 | -1 | 2 | 33*
CC(=O)c1cccc(NC(=O)COC(=O)CCNS(=O)(=O)c2ccccc2)c1 | 2 | 8 | 1 | 8 | 5 | 29*
O=C(O)[C@H](Cc1ccccc1)NC(=O)C(c1ccccc1)(c1ccccc1)c1ccccc1 | -16 | 5 | 2 | 5 | 2 | 3
CC1CCCN(CC(=O)Nc2ccc(S(=O)(=O)NC3CCCCC3)cc2)C1 (configuration not stated) | -15 | 0 | 0 | -3 | 6 | 28*
CCc1cc2cc(C)ccc2nc1SCC(=O)N1CC(=O)Nc2ccccc21 | -62 | 7 | -24 | -11 | 0 | 29*
CCOC(=O)Cc1csc(NC(=O)c2sc3nc4ccc(CC)cc4cc3c2N)n1 | -20 | -1 | 23 | -6 | 0 | 34*
CCN(CC(=O)NCc1ccc(Cl)cc1)C(=O)NCc1ccc(Cl)cc1 | 4 | -3 | -2 | 17 | 8 | 5
O=C(COc1ccccc1)Nc1nc2ccccc2[nH]1 | 0 | 7 | -4 | 3 | 7 | 2
O=C(CSc1ccc(F)cc1)Nc1ccccc1N1CCOCC1 | -7 | 13 | -1 | 1 | 26* | 1
Cc1ccc(SCC(=O)Nc2cc([N+](=O)[O-])ccc2O)cc1 | -2 | 9 | 1 | 49* | 82* | 6
Cc1cccc(NC(=S)NNC(=O)c2csc3c2CCCC3)c1 | 0 | 0 | 3 | 2 | 4 | 26*
COC(=O)[C@@]12CCCCC3=C1N(CCC3)C(=O)[C@H]2CC(=O)NCc1cccs1 | · | · | 0 | · | · | ·
SMILES | HTRA1 inh | PAFAH1B3 FP inh | mABHD4 FP | PAFAH2 inh | PAFAH1B2 FP inh | pPAFAH inh
O=C(OCCN1CCN(C2CN(Cc3cn(Cc4cccc(F)c4)nn3)S(=O)(=O)C2)CC1)c1cc2ccccc2o1 (configuration not stated) | · | · | 4 | · | · | ·
CC(C)=CCC/C(C)=C/CNC(=O)C[C@H]1C[C@H](C(=O)N(C(C)C)C(C)C)[C@@]2(C)c3[nH]c4cc(-c5ccco5)ccc4c3CCN2C1=O | -26 | 12 | 6 | 5 | 6 | 27*
Cc1onc(-c2ccc(Cl)cc2)c1-c1ccnc(SCC(=O)Nc2ccc(C(C)C)cc2)n1 | 3 | -13 | -6 | -17 | 30* | 0
Cc1ccc[n+](C2C(c3ccc([N+](=O)[O-])cc3)C(C#N)=C([S-])NC2(O)C2CC2)c1 (configuration not stated) | 4 | -1 | 10 | 2 | 2 | 8
CC1CCN(S(=O)(=O)c2ccc(NC(=O)CN3CCOCC3)cc2)CC1 | 0 | 17 | 6 | 9 | 33* | 3
O=C(NCCc1ccccc1)OCc1cn(-c2ccc(F)c(F)c2)nn1 | · | · | -6 | · | · | ·
O=C(CCn1c(=O)[nH]c2ccccc2c1=O)N1CCN(c2ccc(Cl)cc2)CC1 | 4 | 0 | 2 | 1 | 7 | -6
COCCNC(=O)CCc1ccc(S(=O)(=O)Nc2ccc(C)cc2)cc1 | -6 | -4 | -6 | 1 | 12 | 25*
Cc1ccc2nc(-c3ccccc3O)c(Nc3ccc4c(c3)OCCO4)n2c1 | 3 | 7 | -7 | 5 | 3 | 23
CCCCNC(=O)NCC1CCN(Cc2ccc(OC)cc2)CC1 | · | · | -1 | · | · | ·
Cc1ccc(-n2c(SCC(=O)c3ccccc3Cl)nnc2-c2cnccn2)cc1 | · | · | -6 | · | · | ·
C[C@H]1CN([C@@H](C)CO)C(=O)c2cc(NS(=O)(=O)c3ccc(F)cc3)ccc2O[C@H]1CN(C)S(=O)(=O)c1cn(C)cn1 | 1 | 7 | 8 | 1 | 7 | 28*
COc1cc(OC)c2c(O)c3c(=O)cc(C)oc3c(-c3c(OC)cc4cc5c(c(O)c4c3O)C(=O)CC(C)(O)O5)c2c1 (configuration not stated) | · | · | -12 | · | · | ·
Cc1ccc(-n2c(SCC(=O)Nc3ccc(S(=O)(=O)Nc4cc(C)nc(C)n4)cc3)nnc2-c2ccncc2)cc1 | · | · | -5 | · | · | ·
Cc1nn(-c2ccccc2)c2sc(C(=O)NCc3ccc4c(c3)OCO4)cc12 | · | · | -59 | · | · | ·
COc1ccccc1C(=O)OCC(=O)Nc1ccc(OC(F)F)cc1 | -4 | -6 | -2 | 48* | -2 | 28*
O=C1N(Cc2ccccc2)c2ccccc2C12OCCO2 | 8 | 10 | -6 | 2 | -2 | 25*
O=C(N/N=C/c1cn(Cc2cccc(F)c2)c2ccccc12)c1cc(O)cc(O)c1 | 4 | 44* | 26 | 8 | 26* | ·
O=C(Nc1ccc(Br)c(C(F)(F)F)c1)[C@@H]1CC=C[C@@H]2CCN(CC3CC3)C(=O)[C@@H]21 | · | · | 2 | · | · | ·
Cn1c(NC2=NC3(CCCC3)C3=C(CCCC3=O)N2)nc2ccccc21 | · | · | 4 | · | · | ·
COc1ccc(CN2C[C@H](COCc3ccccc3)Oc3cccc(F)c3S2(=O)=O)cc1 | · | · | -9 | · | · | ·
O=C(OC12CCCN(C1)/C(=C/c1ccccc1)C2)C1CCCCC1 (configuration not stated) | · | · | -6 | · | · | ·
Cc1ccccc1CN[C@@H]1CC[C@@]23CCCN2C(=O)CCC[C@H]3C1 | · | · | 2 | · | · | ·
O=C(Nc1ccc(S(=O)(=O)Nc2nccs2)cc1)c1cc(-c2ccccn2)nc2ccccc12 | -10 | 8 | -12 | 6 | -2 | 10

Compound activity as filed in PubChem.
